Experimental data: PMC9199482 (Surgical Endoscopy, 2022)
Where two headings read alike, the source gives them in different places. One block for each compound: values may come before it.

How the values were obtained:
[1] = tested on: patients with right colon cancer; assay: ICG fluorescence lymphography in robotic right hemicolectomy; type: in vivo, human; conditions: 9 patients
Summary of the method: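 Right colon cancer patients had robotic right hemicolectomy with complete mesocolic excision, in two arms of 9. One arm received intraoperative submucosal ICG injection, and fluorescence guided the lymphadenectomy. The comparison arm had standard technique without ICG. ICG-related complications were recorded, with histological nodal staging afterwards.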

adrenal vein = assay: Intraoperative ICG angiography in laparoscopic adrenal resection; type: in vivo, patients
[2] = tested on: patients with symptomatic cholelithiasis or acute cholecystitis; assay: Direct gallbladder ICG injection during laparoscopic cholecystectomy; type: in vivo, human; conditions: 29 patients
Summary of the method: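 Prospective series of laparoscopic cholecystectomies. ICG was diluted in 10 cc sterile water and injected percutaneously into the gallbladder through a 22G fine needle under direct laparoscopic vision; 2–4 cc was given. Cystic, common bile and common hepatic ducts were recorded as identified or not, first after injection before dissection, then after dissection began.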

[3] = tested on: patients scheduled for laparoscopic cholecystectomy; assay: Near-infrared fluorescence cholangiography at a very low dose of ICG; type: in vivo, human; conditions: n = 44
Summary of the method: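 Prospective study of patients scheduled for laparoscopic cholecystectomy. Each received 0.25 mg ICG intravenously after anaesthetic induction, then NIR fluorescence cholangiography in endoscope overlay mode. Visualisation of the cystic duct, common bile duct and their junction was recorded before and after Calot's triangle dissection. Also recorded: hepatic hyperluminescence, adverse reactions and surgeon satisfaction on a visual analogue scale.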

[4] = tested on: patients with colorectal cancer; type: in vivo, human
Summary of the method: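 Prospective observational study of consecutive patients from 4/2019 undergoing robotic colorectal cancer surgery. The day before surgery, endoscopy delivered 3 mg ICG in 6 ml saline into the peritumoral submucosa as four 1.5 ml injections at the cardinal points. Fluorescence guided any extension of standard lymphadenectomy. Fluorescent extraregional nodes were counted per patient and by resection type.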

[5] = tested on: small bowel of large white pigs; type: in vivo, pig; conditions: five pigs, baseline 0.74
[6] = tested on: patients undergoing LRYGB; assay: RCT of intraperitoneal local anesthetic in LRYGB with ERABS protocol; type: in vivo, human; conditions: intraperitoneal ropivacaine 0.2% 100 mL; both groups
Summary of the method: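 Prospective double-blind randomised controlled pilot trial with an a-priori protocol: 120 laparoscopic Roux-en-Y gastric bypass patients under an established ERABS protocol. Patients were randomised to intraperitoneal ropivacaine 0.2% 100 mL or normal saline 100 mL. Adverse events were recorded in both arms.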

[7] = after ICG injection and before starting the dissection
[8] = 0.25 mg ICG i.v. after anaesthetic induction

ICG-related complications [1]: none
Compound: CC1(C)C(/C=C/C=C/C=C/C=C2\N(CCCCS(=O)(=O)O)c3ccc4ccccc4c3C2(C)C)=[N+](CCCCS(=O)(=O)[O-])c2ccc3ccccc3c21 [ICG, indocyanine green]
cases in which ICG confirmed the adrenal vein (adrenal vein; laparoscopic right adrenal resection): 2/3
cases in which ICG helped identify the vessel, after the dissection (adrenal vein; left laparoscopic adrenalectomy): 100%
cases with common bile duct identified [2, 7]: 18 cases
cases with common hepatic duct identified [2, 7]: 9 cases
cases with common bile duct identified ([2]; after starting the dissection): 27 cases
cases with common hepatic duct identified ([2]; after starting the dissection): 14 cases
cases with cystic duct identified ([2]; after starting the dissection): all cases
CBD identified by ICG NIRF-C [3, 8]: 100%
CD identified by ICG NIRF-C [3, 8]: 71%
CDBDJ identified by ICG NIRF-C [3, 8]: 84%
bile duct injuries or allergic reactions to ICG ([3]; 0.25 mg ICG i.v.): no bile duct injuries (BDIs) or allergic reactions to ICG
surgeries with surgeon satisfaction of 4/5 or 5/5 (VAS) ([3]; 0.25 mg ICG i.v.): ~90%
patients with ICG-fluorescent lymphnodes observed ([4]; 3 mg ICG in 6 ml saline, peritumoral submucosal, day before surgery, 86/88): 97,7%
patients with fluorescent extraregional lymph nodes ([4]; 34 of 88 patients): 38,6%
ICG-injection related complication ([4]; 88 patients): No ICG-injection related complication occurred
patients with fluorescent extraregional lymph nodes ([4]; anterior rectal resections): 21/33
patients with fluorescent extraregional lymph nodes ([4]; left hemicolectomies): 3/20
mean number of retrieved extraregional fluorescent lymph nodes ([4]; range 1–8): 4
patients with fluorescent extraregional lymph nodes ([4]; right hemicolectomies): 10/31

Compound: NC[C@H](O)c1ccc(O)c(O)c1 [norepinephrine]
local capillary lactate (LCL) ([5]; first assessment): 0.82 mmol/L
local capillary lactate (LCL) ([5]; fourth assessment): 0.62 mmol/L
local capillary lactate (LCL) ([5]; second assessment): 0.64 mmol/L
local capillary lactate (LCL) ([5]; third assessment): 0.60 mmol/L

Compound: CCCN1CCCC[C@H]1C(=O)Nc1c(C)cccc1C [ropivacaine]
adverse events [6]: no adverse events
